PRMT1 inh = inhibitors of human PRMT1 | Q99873 | AID 652257 | actives 1.3% (n = 370,000) | inhibition, % at 2.79 µM | recombinant PRMT1, activity-based probe fluorescence polarization;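 active = inhibition above about 21% made by adding two undisclosed values, limit read from the data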
HTRA1 inhibitor = inhibitors of human serine peptidase HTRA1 | recombinant HTRA1, FP-rhodamine activity-based probe, fluorescence polarization | Q92743 | actives 0.5% (n = 340,000) | AID 504803 | inhibition, % at 5.96 µM; in the data active = inhibition above about 36%;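 also: 0% = enzyme with DMSO and 100% = wells lacking enzyme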
TCR CD3 inh = human TCR-CD3 binding inhibition | TAMRA-labeled TCR probe fluorescence, biochemical | inhibition, % at 9.4 µM | actives 0.37% (n = 360,000);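 also: recombinant mutant TCR 2C K166C tagged with TAMRA read by polarization; 0% = receptor in buffer alone and 100% = receptor with positive control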
SIAE primary = inhibitors of human sialic acid acetylesterase SIAE. inhibition, % at 9.66 µM. Q9HAT2. SIAE FP-Rh probe binding, fluorescence polarization. actives 0.69% (n = 370,000);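 active = inhibition above a cutoff: mean of compounds within the control limits plus 3 SD of those, cut at about 17% in these data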;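 also: 0% = plate median of compound wells and 100% = probe without SIAE protein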
Target sequence (Q9HAT2 whole entry, looked up): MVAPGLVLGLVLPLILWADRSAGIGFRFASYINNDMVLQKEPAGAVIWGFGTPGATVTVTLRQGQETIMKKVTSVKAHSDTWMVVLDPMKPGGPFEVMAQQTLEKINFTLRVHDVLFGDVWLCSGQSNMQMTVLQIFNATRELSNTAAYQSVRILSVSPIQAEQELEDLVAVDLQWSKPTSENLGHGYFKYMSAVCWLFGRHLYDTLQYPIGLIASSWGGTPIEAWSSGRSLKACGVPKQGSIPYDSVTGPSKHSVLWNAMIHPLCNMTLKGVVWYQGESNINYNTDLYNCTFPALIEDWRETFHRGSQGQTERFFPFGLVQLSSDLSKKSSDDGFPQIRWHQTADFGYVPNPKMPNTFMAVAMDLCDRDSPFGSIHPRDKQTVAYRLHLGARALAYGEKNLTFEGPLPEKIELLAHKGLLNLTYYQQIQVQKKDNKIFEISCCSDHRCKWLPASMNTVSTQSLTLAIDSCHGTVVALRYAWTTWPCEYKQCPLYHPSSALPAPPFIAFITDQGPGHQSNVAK
ABHD4 inh = inhibits mouse alpha/beta hydrolase domain 4 | purified mABHD4, FP-Rh probe fluorescence polarization | AID 720543 | inhibition, % at 8.92 µM | actives 0.54% (n = 370,000);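 active = inhibition exceeding the mean over every tested compound plus 3 SD, cut at about 30% in these data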;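 also: 0% = plate median of compound wells and 100% = S159A mutant with DMSO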
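Test system: mABHD4 protein | Buffer or medium: HEPES pH 7.0 buffer, 150 mM NaCl, 0.01% Pluronic F-127 | Probe or stimulus: FP-Rh fluorescent activity-based probe, added after compound pre-incubation | Timing: Pre-incubation 45 min, probe exposure 60 min, at 25 °C | Technique: Fluorescence polarization, excitation 525 nm, emission 598 nm, BODIPY TMR filters | Repeats: Single well per compound (singlicate)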
HTRA1 inh conf = confirmation of human HTRA1 inhibitors | shares compounds with HTRA1 inhibitor | recombinant HTRA1, FP-rhodamine activity-based probe, fluorescence polarization | inhibition, % at 5.96 µM | actives 66% (n = 1,600);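 active = mean inhibition over three repeats above a set limit taken from the earlier primary screen, cut at about 37% in these data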;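 also: 0% = HTRA1 with DMSO and 100% = wells lacking HTRA1; inhibitors block probe binding so polarization drops and inhibition rises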
BSA probe FL = interferes with TAMRA-BSA probe, flagging TCR-CD3 hits; shares compounds with TCR CD3 inh; TAMRA-labeled BSA probe fluorescence counterscreen; inhibition, % at 9.4 µM; actives 10% (n = 1,200); AID 652035; in the data active = inhibition above about 23%;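 also: 0% = buffer low control and 100% = reference high control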
TCR-CD3 conf = TCR-CD3 interaction inhibition, confirmation; actives 48% (n = 1,200); shares compounds with TCR CD3 inh; inhibition, % at 9.4 µM; TAMRA-labeled TCR probe fluorescence binding assay
* marks the source's active call; other numbers are inactive results. Only some compounds are listed: those with a hit (about 2.5% of all), similar ones and a draw of the others. Rule as the data show it, unless noted: active = inhibition above about 19%; inactive = the rest.

Screening Cc1ccc(CNc2ccc(O)cc2)cc1 returned PRMT1 inh 16.1, HTRA1 inhibitor 60.4*, TCR CD3 inh 27.5*, SIAE primary 47.7*, ABHD4 inh 68.4*, HTRA1 inh conf 27.3, BSA probe FL -0.8 and TCR-CD3 conf 2.1.
Screening Cc1ccn2cc(-c3ccc(O)c(O)c3)nc2c1 returned PRMT1 inh 18.1, HTRA1 inhibitor 43.6*, TCR CD3 inh 34.2*, SIAE primary 6.0, ABHD4 inh 26.3, HTRA1 inh conf 65.4*, BSA probe FL -8.7 and TCR-CD3 conf 25.6*.
For CCOc1cccc(CNc2ccc(O)cc2)c1OCc1ccc(Cl)cc1Cl the results were PRMT1 inh 15.1, HTRA1 inhibitor 60.4*, TCR CD3 inh 27.1*, SIAE primary 31.8*, ABHD4 inh 66.1*, HTRA1 inh conf 28.8, BSA probe FL 3.1 and TCR-CD3 conf 0.3.
Screening CCCCOc1ccc(Cc2n[nH]c(=S)n2N)cc1 returned PRMT1 inh 3.4, HTRA1 inhibitor -1.7, TCR CD3 inh 2.6, SIAE primary 11.5 and ABHD4 inh -1.7.
For COc1cc(/C=C(\C(=O)O)c2ccc(S(=O)(=O)N3CCCC3)s2)cc(OC)c1 the results were PRMT1 inh 3.9, HTRA1 inhibitor -3.0, TCR CD3 inh -2.4, SIAE primary 2.4 and ABHD4 inh 10.5.
O=C(Oc1c(Cl)cc(Cl)c2cccnc12)N1CCOCC1 was read as PRMT1 inh -2.3, HTRA1 inhibitor 5.7, TCR CD3 inh 5.7, SIAE primary 5.0 and ABHD4 inh 1.2.
`COc1ccc(S(=O)(=O)N(CC(=O)NCC2CCCO2)c2ccc(F)cc2)cc1OC` (stereo not given) gave PRMT1 inh -2.5, HTRA1 inhibitor -0.8, TCR CD3 inh 6.6, SIAE primary 3.3 and ABHD4 inh 0.9.
`O=C(CCN1C(=O)/C(=C\c2ccccc2)SC1=S)NNC(=O)c1ccccc1O` gave PRMT1 inh 6.0, HTRA1 inhibitor 55.9*, TCR CD3 inh 39.9*, SIAE primary -0.8, ABHD4 inh 8.1, HTRA1 inh conf 54.4*, BSA probe FL -6.2 and TCR-CD3 conf 35.8*.
For Cc1nc2sc(C(=O)O)c(N)c2c2c1COC(C)(C)C2 the results were PRMT1 inh 12.7, HTRA1 inhibitor 1.2, TCR CD3 inh -4.3, SIAE primary -4.3 and ABHD4 inh 0.1.
`O=C(O)CC(CCc1ccccc1)OC1OC(CO)C(O)C(O)C1O` (stereo not given) gave PRMT1 inh 5.0, HTRA1 inhibitor 41.4*, TCR CD3 inh 32.2*, SIAE primary -17.3, ABHD4 inh 0.0, HTRA1 inh conf 41.2*, BSA probe FL -10.9 and TCR-CD3 conf 30.3*.
Screening COc1cccc(NC(=O)Cn2nnc(C(=O)NCCc3ccccc3)c2N)c1 returned PRMT1 inh 1.2, HTRA1 inhibitor -7.0, TCR CD3 inh 7.0, SIAE primary -7.6 and ABHD4 inh 5.2.
Screening COc1ccc(N(C)S(=O)(=O)c2ccc(Cl)c(C(=O)NNC(=O)c3ccccc3O)c2)cc1 returned PRMT1 inh -3.0, HTRA1 inhibitor 42.3*, TCR CD3 inh 26.1*, SIAE primary 12.5, ABHD4 inh 1.1, HTRA1 inh conf 32.4, BSA probe FL 2.7 and TCR-CD3 conf 18.4.
Screening O=C1CCCc2oc3ccc(NS(=O)(=O)c4cccc5cccnc45)cc3c21 returned PRMT1 inh -1.8, HTRA1 inhibitor -7.3, TCR CD3 inh 5.0, SIAE primary -0.7 and ABHD4 inh 2.1.
CCC1=NN(C(=O)c2ccccc2O)C(O)(c2ccccc2)C1 (stereo not given) was read as PRMT1 inh 13.3, HTRA1 inhibitor 54.4*, TCR CD3 inh 40.2*, SIAE primary 15.7, ABHD4 inh 12.8, HTRA1 inh conf 65.2*, BSA probe FL -7.6 and TCR-CD3 conf 30.2*.
For CCOc1cccc(/C=N/NC(=S)Nc2ccccc2[N+](=O)[O-])c1O the results were PRMT1 inh 0.1, HTRA1 inhibitor 54.1*, TCR CD3 inh 31.2*, SIAE primary 7.3, ABHD4 inh 26.6, HTRA1 inh conf 51.1*, BSA probe FL -4.5 and TCR-CD3 conf 14.8.

From PubChem
